Assay results reported in ChEMBL document CHEMBL1129389, “Mechanism-based design of parasite-targeted artemisinin derivatives: synthesis and antimalarial activity of benzylamino and alkylamino ether analogues of artemisinin” (J Med Chem, 1996).

Legend:
Plasmodium falciparum [1] = assay: Antimalarial activity against Plasmodium falciparum HB3; type: functional, organism-based
In short: (§1)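 Parasites kept in continuous culture in human erythrocytes (2–5%) in RPMI 1640 with 25 mM HEPES, 32 mM NaHCO3 and 10% human serum, gassed 3% O2/4% CO2/93% N2. 48 h assay: 1% initial parasitemia, 5% hematocrit, ethanol stocks (final <1% ethanol); [3H]hypoxanthine added after 24 h at 37 °C, counted after further 24 h. IC50 by probit interpolation; triplicate.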

Plasmodium falciparum [2] = assay: Antimalarial activity against Plasmodium falciparum K1; type: functional, organism-based; in short: as §1

SMILES | IC50 (Plasmodium falciparum [1]) [nM] | IC50 (Plasmodium falciparum [2]) [nM]
CCN(CC)Cc1ccc(CO[C@H]2OC3O[C@@]4(C)CC[C@H]5[C@H](C)CCC([C@H]2C)[C@@]35OO4)cc1 (stereo partly specified) | 3.1 | 1.4
C[C@@H]1CCC2[C@@H](C)[C@@H](OCc3ccc(CN4CCOCC4)cc3)OC3O[C@@]4(C)CC[C@@H]1[C@]32OO4 (stereo partly specified) | 50 | 35
C[C@@H]1CCC2[C@@H](C)[C@@H](OCc3ccc(CN4CCCCC4)cc3)OC3O[C@@]4(C)CC[C@@H]1[C@]32OO4 (stereo partly specified) | 12.2 | 9.8
C[C@@H]1CC[C@H]2[C@@H](C)C(=O)O[C@@H]3O[C@@]4(C)CC[C@@H]1[C@]32OO4 [ARTEMISININ] | 7.3 | 6.4
C[C@@H]1CCC2[C@@H](C)[C@@H](OCc3ccc(CN4CCCC4)cc3)OC3O[C@@]4(C)CC[C@@H]1[C@]32OO4 (stereo partly specified) | 2.3 | 2.3
CCNCCO[C@H]1OC2O[C@@]3(C)CC[C@H]4[C@H](C)CCC([C@H]1C)[C@@]24OO3 (stereo partly specified) | 4.1 | 4.1
CNCCO[C@H]1OC2O[C@@]3(C)CC[C@H]4[C@H](C)CCC([C@H]1C)[C@@]24OO3 (stereo partly specified) | 2.7 | 2.4
C[C@@H]1CCC2[C@@H](C)[C@@H](OCc3ccc(CO)cc3)OC3O[C@@]4(C)CC[C@@H]1[C@]32OO4 (stereo partly specified) | 4.2 | 4.4
